From paper PMC10205783 (Immuno-Oncology and Technology, 2023)
≈ marks a conversion by molar mass, not a printed value.

Tests used:
[1] = system: E0771 tumors; test: E0771 orthotopic breast cancer model; format: in vivo, C57BL/6 mice
[2] = 4-week GLP toxicology study in rats; format: in vivo
[3] = target: 5-HT2B (Homo sapiens, UniProt P41595); test: 5-HT2B antagonist confirmation; format: biochemical
[4] = Pharmacokinetics in male CD1 mice: plasma exposure after oral gavage; format: in vivo; conditions: male CD1 mice, 3, 10 and 30 mg/kg oral gavage
[5] = system: respiratory functions; test: GLP safety pharmacology, respiratory functions in rats; format: in vivo
[6] = system: circulating LPA C18:2; test: First-in-human single ascending oral dose study: LPA C18:2 pharmacodynamics; format: in vivo, healthy male volunteers
[7] = 4-week GLP toxicology study in dogs; format: in vivo
[8] = system: stimulated human primary cells (lung epithelial cells and fibroblasts; lung fibroblasts only; renal epithelial cells with lung fibroblasts); test: BioMAP Fibrosis phenotypic screening panel; format: cell-based; conditions: 6 μM, 48 h, TGF-β and TNF-α stimulated co-cultures
In short: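 Three co-culture systems of human primary cells: lung epithelial cells with lung fibroblasts, lung fibroblasts alone, renal epithelial cells with lung fibroblasts. Cells stimulated with TGF-β and TNF-α, then exposed 48 h to test compound at 0.24, 1.2 and 6 μM. Biomarkers quantified by ELISA. Significance envelope: 95% CI bounds of historical vehicle controls.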

[9] = In vitro toxicology; conditions: based on absence of in vitro toxicology findings
[10] = system: 4T1 tumors; test: 4T1 metastasis assay with resection of the primary tumor; format: in vivo, BALB/c mice
In short: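 Female BALB/c mice implanted surgically with 4T1 cells in the mammary fat-pad, n = 12 per group. Primary tumour resected at day 15 and weighed. Test compound 100 mg/kg b.i.d. by oral gavage. Lungs and bone marrow harvested 20 days after resection. Lungs fixed and H&E-stained for metastases. Bone marrow flushed from hind limbs, cultured in complete medium with 6-thioguanine 10 μg/ml, colonies crystal violet-stained.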

[11] = target: hERG tail current (Homo sapiens, UniProt Q12809); test: GLP hERG assay; format: cell-based
[12] = system: LPA1, LPA2, LPA3, LPA5, S1P1, S1P2, SP3, S1P4 and S1P5; SafetyScreen44 panel; test: Off-target profiling on lipid receptor panel and SafetyScreen44 panel; format: binding
[13] = system: circulating LPA C18:2; test: Pharmacodynamics in male CD1 mice: circulating LPA C18:2 after oral dose; format: in vivo
[14] = system: tumor-infiltrating lymphocyte (TIL) migration; conditions: LPA chemorepulsion of T cells; cited from earlier work
[15] = First-in-human single ascending oral dose study: safety and pharmacokinetics
[16] = system: bleomycin-induced pulmonary fibrosis; test: Bleomycin-induced pulmonary fibrosis; format: in vivo, C57BL/6 mice
In short: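 Anaesthetised male C57BL/6 mice given intranasal bleomycin (0.6 mg/ml) or saline. Test compound 10 mg/kg or methocel/PBS vehicle by oral gavage twice daily from day 0 for 21 days; body weight monitored. Day 21: terminal plasma; BALF by two ice-cold saline lavages via tracheal cannula, supernatant after centrifugation. LPA species by LC-MS/MS; Mann–Whitney test.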

[17] = target: 5-hydroxytryptamine 2B (5-HT2B) receptor (Homo sapiens, UniProt P41595); test: 5-HT2B receptor binding; conditions: only hit of the panels
[18] = system: cardiovascular and neurobehavioral functions; test: GLP safety pharmacology, cardiovascular and neurobehavioral functions in dogs; format: in vivo
[19] = system: bleomycin-induced pulmonary fibrosis; conditions: mouse; cited from earlier work
[20] = phase II, IPF patients, cited from earlier work
[21] = 4T1, 20 days after removal of primary tumor
[22] = single oral dose, healthy male volunteers

hERG tail current, sequence (Q12809 whole entry): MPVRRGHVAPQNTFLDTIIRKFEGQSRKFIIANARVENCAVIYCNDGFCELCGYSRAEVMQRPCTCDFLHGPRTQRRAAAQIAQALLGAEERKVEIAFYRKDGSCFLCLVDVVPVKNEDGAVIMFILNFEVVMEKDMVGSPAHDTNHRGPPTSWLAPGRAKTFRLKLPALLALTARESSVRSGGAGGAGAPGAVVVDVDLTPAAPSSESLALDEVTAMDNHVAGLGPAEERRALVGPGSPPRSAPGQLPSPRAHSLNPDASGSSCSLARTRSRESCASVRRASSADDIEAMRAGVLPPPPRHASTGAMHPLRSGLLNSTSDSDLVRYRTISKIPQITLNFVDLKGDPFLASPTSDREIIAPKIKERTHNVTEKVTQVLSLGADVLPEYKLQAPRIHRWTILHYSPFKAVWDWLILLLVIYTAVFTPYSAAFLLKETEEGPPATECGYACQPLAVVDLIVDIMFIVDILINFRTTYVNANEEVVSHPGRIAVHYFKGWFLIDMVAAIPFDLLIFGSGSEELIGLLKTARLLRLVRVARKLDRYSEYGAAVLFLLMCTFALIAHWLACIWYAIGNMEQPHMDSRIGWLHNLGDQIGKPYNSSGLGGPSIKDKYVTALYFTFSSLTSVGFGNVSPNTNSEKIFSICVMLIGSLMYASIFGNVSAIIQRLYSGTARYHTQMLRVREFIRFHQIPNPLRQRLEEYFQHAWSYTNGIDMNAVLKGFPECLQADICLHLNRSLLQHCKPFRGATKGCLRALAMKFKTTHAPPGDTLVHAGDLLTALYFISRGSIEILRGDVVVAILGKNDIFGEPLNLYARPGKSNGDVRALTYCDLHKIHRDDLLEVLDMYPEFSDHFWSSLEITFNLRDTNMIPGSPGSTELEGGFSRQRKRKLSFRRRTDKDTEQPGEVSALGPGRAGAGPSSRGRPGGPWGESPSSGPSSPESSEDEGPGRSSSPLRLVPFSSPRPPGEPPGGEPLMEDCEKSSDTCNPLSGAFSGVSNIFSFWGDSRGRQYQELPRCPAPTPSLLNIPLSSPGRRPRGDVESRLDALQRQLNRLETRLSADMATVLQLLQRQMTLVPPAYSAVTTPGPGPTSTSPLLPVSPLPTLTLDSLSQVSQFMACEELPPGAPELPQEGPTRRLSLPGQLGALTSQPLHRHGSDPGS
5-hydroxytryptamine 2B (5-HT2B) receptor, sequence (P41595 whole entry): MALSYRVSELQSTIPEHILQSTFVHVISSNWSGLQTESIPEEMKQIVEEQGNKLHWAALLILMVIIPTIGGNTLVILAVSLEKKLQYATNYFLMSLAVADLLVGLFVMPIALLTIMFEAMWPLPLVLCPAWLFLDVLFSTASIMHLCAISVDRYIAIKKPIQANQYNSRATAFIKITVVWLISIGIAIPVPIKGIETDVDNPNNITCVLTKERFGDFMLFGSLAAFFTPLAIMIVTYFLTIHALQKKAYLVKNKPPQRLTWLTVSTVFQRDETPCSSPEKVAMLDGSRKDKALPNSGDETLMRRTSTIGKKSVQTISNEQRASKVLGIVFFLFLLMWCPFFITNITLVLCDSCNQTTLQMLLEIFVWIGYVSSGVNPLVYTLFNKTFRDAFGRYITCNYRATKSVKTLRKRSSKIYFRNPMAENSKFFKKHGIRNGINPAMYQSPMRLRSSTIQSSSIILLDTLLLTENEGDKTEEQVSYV
5-HT2B, sequence (P41595 whole entry, species assumed): as the sequence (P41595 whole entry) above

Structure (SMILES): C[C@H](NC(=O)CCc1nc2cccnc2n1Cc1ccc(OC(F)(F)F)cc1)c1ccc(Cl)cc1 [IOA-289]
- tumor growth ([1]; E0771, 30 mg/kg b.i.d. oral from day 3 to day 40, compared with control group): reduced the tumor growth
- complete tumor eradication ([1]; E0771, n = 10 per group): complete tumor eradication in two mice
- NOAEL at 4 weeks ([2]; rat, in vivo, po): 300 mg/kg/day
- main target organs for toxicity ([2]; rats, all findings reversible): the liver, the bone marrow and the stomach in both sexes and additionally the kidneys, the testes and thyroids in males
- IC50 [3]: 2.5 µM
- plasma exposure [4]: dose-proportional increase
- effects on respiratory functions [5]: no relevant effects
- IC50 ([6]; Homo sapiens, po, read-out: IC50 on % LPA C18:2 reduction from baseline): 0.015 µg/mL (≈ 0.0298 µM)
- circulating levels of LPA C18:2 ([6]; maximal inhibition at cohorts 4 and 5 dose levels): dose-related decrease
- time of peak inhibition of LPA C18:2 after dose ([6]; single oral dose): 1 to 2 h
- NOAEL at 4 weeks ([7]; dog, in vivo, po): 60 mg/kg/day
- main target organs for toxicity ([7]; dogs): the gastrointestinal tract, the liver, the bladder and the parotid gland
- activity of EGFR [8]: significantly decreased
- activity of MCP-1 [8]: significantly decreased
- activity of collagen III (Col-III) [8]: significantly decreased
- activity of sIL-6 [8]: significantly decreased
- activity of sIL-8 [8]: significantly decreased
- activity of sVEGF [8]: significantly decreased
- activity of αSMA [8]: significantly decreased
- risk for genotoxicity, phototoxicity and cytotoxicity [9]: low risk
- bone metastases (colony formation assay from bone marrow) [10, 21]: marked reduction
- metastatic burden in lungs (histology) [10, 21]: marked reduction
- primary tumor growth ([10]; 4T1, primary tumor resected at day 15): no effect
- IC50 [11]: 1.03 µM
- off-target interactions [12]: no to minimal potential off-target interactions
- ED50 ([13]; Mus musculus, po, 1 h, read-out: ED50, reduction of circulating LPA C18:2): ~3 mg/kg
- reduction of circulating LPA C18:2 ([13]; male CD1 mice, 3, 10 and 30 mg/kg oral gavage): dose-dependent reduction
- TIL migration in vitro [14]: can rescue
- Tmax ([15]; male, human, in vivo, po): 1 h
- maximum plasma concentrations versus dose ([15]; single ascending oral doses, five cohorts): increased dose proportionally
- adverse events [15, 22]: no adverse events reported
- safety and tolerability [15, 22]: well tolerated
- LPA C18:2 levels in BALF ([16]; BLM model, day 21): significantly reduced
- LPA C18:2 levels in plasma ([16]; BLM model, day 21): significantly reduced
- severity of the BLM model followed by body weight ([16]; compared with vehicle treatment): alleviated the severity substantially
- binding to 5-HT2B receptor [17]: sub-micromolar binding
- effects on cardiovascular (including QTc changes) and neurobehavioral functions [18]: no relevant effects

Structure (SMILES): CCc1nc2c(C)cc(N3CCN(CC(=O)N4CC(O)C4)CC3)cn2c1N(C)c1nc(-c2ccc(F)cc2)c(C#N)s1 [ziritaxestat, 2-[[2-ethyl-6-[4-[2-(3-hydroxyazetidin-1-yl)-2-oxo-ethyl]piperazin-1-yl]-8-methyl-imidazo[1,2-a]pyridin-3-yl]-methyl-amino]-4-(4-fluorophenyl)thiazole-5-carbonitrile]
- efficacy in bleomycin-induced pulmonary fibrosis model [19]: demonstrated efficacy
- plasma LPA C18:2 levels ([20]; 12 weeks): reducing
- tolerability ([20]; 12 weeks): well tolerated
- forced vital capacity ([20]; after 12 weeks of treatment): stabilizing
